Compound activity (PubChem)
NR3A LBD binder = modulators (binders) of human NR3A ligand-binding domain. NR3A LBD differential scanning fluorimetry, Tm shift; 0% = protein alone, 100% = glycine-bound protein. Tm shift relative to glycine control, % at 25 µM. 340,000 tested, 2.5% active. AID 1259313;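 active = melting temperature shift of at least 10% of the positive control shift, at one fixed dose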
EBNA-1 inhibitor = blocks EBNA-1 binding to DNA. 300,000 tested, 0.34% active. AID 1950. inhibition, % at 14.8 µM. EBNA-1 DNA binding, fluorescence polarization; in the data active = inhibition above about 28%
FGF22 binding-1 = FGF22 (human) thermal shift binding | Q9HCT0 | AID 651658 | activity (Tm shift, normalised), % at 9.99 µM | recombinant FGF22 thermal shift, SYPRO orange fluorescence; percent of sucrose octasulfate shift, DMSO zero | 340,000 tested, 1.5% active;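 active = mean Tm shift, scaled 0 neutral to 100 positive control, at about 1.3% or above, every replicate too, limit read from the data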
Target sequence (Q9HCT0 whole entry, looked up): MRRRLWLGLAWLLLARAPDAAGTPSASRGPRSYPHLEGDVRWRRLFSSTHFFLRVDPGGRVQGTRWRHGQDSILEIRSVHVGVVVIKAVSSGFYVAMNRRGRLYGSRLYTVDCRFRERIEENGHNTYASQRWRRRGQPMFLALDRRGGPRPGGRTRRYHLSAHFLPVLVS
HCV NS3 hel inh = HCV NS3 helicase inhibition; NS3 helicase DNA unwinding, Cy5 molecular beacon fluorescence; inhibition, % at 10.9 µM; 290,000 tested, 0.56% active;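 active = inhibition above the mean of all tested compounds plus 3 SD, set per campaign, cut at about 35% in these data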;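 also: 0% = DMSO wells and 100% = thioflavine S control wells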
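Assay system: hepatitis C virus NS3 helicase domain fragment enzyme. Also added: annealed dual-labelled DNA beacon duplex, ATP-started. Timing: 1 h reaction at 25 °C, ATP-initiated. Technique: Cy5 fluorescence at 0 and 60 min, beacon hairpin quenching. Evaluation: % inhibition of unwinding. Replication: one well per compound.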
DNA FID counter = fluorescent intercalator displacement, NS3 helicase counter-screen; inhibition, % at 7.9 µM; DNA fluorescent intercalator displacement, fluorescence; 290,000 tested, 0.17% active; in the data active = inhibition above about 37%;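 also: 0% = vehicle and 100% = reference compound; higher means more ethidium bromide displaced from hairpin DNA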
ZTA counter = counter-screen for EBNA-1 inhibitors: inhibitors of Epstein-Barr virus ZTA. P03206. ZTA-DNA binding, fluorescence polarization. inhibition, % at 11 µM. 320,000 tested, 0.15% active. AID 2234; in the data active = inhibition above about 33%
Target sequence (P03206 whole entry, looked up): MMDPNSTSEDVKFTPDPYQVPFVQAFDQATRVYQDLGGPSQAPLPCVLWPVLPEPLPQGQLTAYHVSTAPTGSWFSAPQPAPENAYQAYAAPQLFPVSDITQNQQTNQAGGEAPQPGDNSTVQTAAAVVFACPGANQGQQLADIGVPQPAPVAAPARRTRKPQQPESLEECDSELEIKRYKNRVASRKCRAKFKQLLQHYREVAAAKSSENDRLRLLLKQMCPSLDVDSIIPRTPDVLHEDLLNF
FGF22 binding-2 = binds human FGF22 shifting its melting temperature; shares compounds with FGF22 binding-1; recombinant FGF22 thermal shift, SYPRO orange fluorescence; thermal shift activity, °C (ΔTm) at 38 µM; 1,000 tested, 2% active; AID 720646;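 active = fitted rise in melting shift crosses a set limit at or below the top valid dose tested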
TSA no protein = counter-screen for FGF22 binders: compound-only thermal shift, no protein; shares compounds with FGF22 binding-1; compound-only SYPRO orange thermal shift counter-screen; AC50, µM (highest dose often 38 µM); 1,000 tested, 2% active; AID 743019;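 active = rising signal whose fitted curve reaches the 0.54 level within the top valid dose, showing a melting point, actives reach about 13 µM in these data; inactive = the rest, including activity in the opposite direction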; also: value is where the raw curve crosses a fixed level and not half-maximal
Starred values were filed as active, the others as inactive; i = inactive; / = no result given; ! = a repeat was not active; [ ] = dose if it differs, or a comment. Rows were chosen to be rich in hits. Some 3.6% of all compounds tested hit in one or more screens of this group.

SMILES	NR3A LBD binder	EBNA-1 inhibitor	FGF22 binding-1	HCV NS3 hel inh	DNA FID counter	ZTA counter	FGF22 binding-2	TSA no protein
CCc1ccc(C2C3=C(CC(C)(C)CC3=O)OC3=C2C(=O)CC(C)(C)C3)cc1	-6	-13	1	-3	-3	-20	/	/
CO[C@H]1CN(C)C(=O)c2cc(NC(=O)C3CC3)ccc2OC[C@@H](C)N(CC2CC2)C[C@@H]1C	/	/	0	/	/	/	/	/
O=C(NN1C(=O)CSC1=S)C(=O)NN1C(=O)CSC1=S	0	9	2.4*	7	8	19	-0.042	i
CCCNC(=O)N1CC(=O)N2[C@H](CO)[C@@H](c3ccc(-c4cccc(C)c4)cc3)[C@@H]2C1	/	/	2.2*	/	/	/	0.22[42 µM]	i
COc1ccc(S(=O)(=O)N(C)C[C@@H]2Oc3ccc(NC(=O)Nc4ccccc4)cc3CC(=O)N([C@H](C)CO)C[C@@H]2C)cc1	/	/	1.7*	/	/	/	0.036[42 µM]	i
O=C(C[C@H]1C[C@@H]2c3cc(NS(=O)(=O)c4ccc(F)cc4)ccc3O[C@@H]2[C@H](CO)O1)NC1CCCC1	/	/	0	/	/	/	/	/
CC(C)NC(=O)Nc1cccc2c1O[C@@H](CN(C)C(=O)Nc1cccc3ccccc13)[C@@H](C)CN([C@H](C)CO)C2=O	/	/	0	/	/	/	/	/
C[C@H](O)C#Cc1cnc2c(c1)C(=O)N([C@@H](C)CO)C[C@@H](C)[C@H](CN(C)C(=O)Cc1ccccn1)O2	/	/	0	/	/	/	/	/
Cc1cc(C)nc(N/N=C/c2ccccc2OCc2ccc([N+](=O)[O-])cc2)n1	-11	4	/	-7	-1	4	/	/
O=c1ccc2cc(S(=O)(=O)Nc3ccc(Br)cc3)ccc2o1	9	/	1.4*	10	-5	/	-0.019	i
CCC(=O)Nc1ccc2c(c1)C(=O)N(C)C[C@H](OC)[C@@H](C)CN(C(=O)CC)[C@@H](C)CO2	/	/	1.5*	/	/	/	0.13[42 µM]	i
COc1ccc(Nc2nc(-c3ccccc3)c3ccccc3n2)cc1	1	2	0	9	-7	11	/	/
CCOCC(O)CNC(=O)c1ccc(OC2CCN(C(=O)c3cccnc3)CC2)cc1 (configuration not stated)	1	-20	0	4	-8	-14	/	/
CCC(=O)Nc1ccc2c(c1)OC[C@@H](C)N(CC1CCOCC1)C[C@@H](C)[C@H](OC)CN(C)C2=O	/	/	0	/	/	/	/	/
OC[C@H]1[C@@H]2c3ccccc3NC[C@@H]2N1Cc1ccccc1Cl	/	/	1.4*	/	/	/	0.23[42 µM]	i
O=C(OCC(=O)c1ccc(Cl)s1)c1ccc2ccccc2n1	-10	16	1.7*	24	-16	-6	0.031	i
CC(=O)Nc1ccc(NC(=O)/C=C/c2ccc3c(c2)OCO3)cc1	2	-4	0	1	-10	-10	/	/
CN=C1NN=C(c2cc(C)n(-c3c(C)n(C)n(-c4ccccc4)c3=O)c2C)CS1	-1	-3	1.6*	19	-11	7	0.13	i
Cn1c(-c2ccccc2)cc(=O)c2ccccc21	0	3	/	4	-2	-6	/	/
COc1ccccc1NS(=O)(=O)c1cccc(NC(=O)c2cc3ccccc3oc2=O)c1	0	-9	1.8*	5	1	2	-0.009	i
O=C(C[C@H]1CC[C@H]2[C@@H](COC[C@@H](O)CN2C(=O)Nc2ccccc2)O1)NC1Cc2ccccc2C1	/	/	0	/	/	/	/	/
COc1ccc(CNC(=O)C[C@H]2CC[C@H]3[C@H](COc4ccc(NC(C)=O)cc4C(=O)N3C)O2)cc1	/	/	0	/	/	/	/	/
CO[C@H]1CN(C)C(=O)c2cc(NS(=O)(=O)c3ccc(C)cc3)ccc2OC[C@@H](C)N(C(=O)NC(C)C)C[C@@H]1C	/	/	1.2*	/	/	/	-0.021	i
O=C(COc1ccccc1)Nc1cccc(-c2nc3ccccc3[nH]2)c1	7	1	/	-8	-3	-7	/	/
CCC(=O)N1[C@@H]2c3ccc(C4=CCCC4)c(=O)n3C[C@@H]2[C@@H](CO)[C@@H]1C(=O)NC1CCC1	/	/	0	/	/	/	/	/
SMILES	NR3A LBD binder	EBNA-1 inhibitor	FGF22 binding-1	HCV NS3 hel inh	DNA FID counter	ZTA counter	FGF22 binding-2	TSA no protein
O=C(C[C@H]1C=C[C@@H](NS(=O)(=O)c2ccccc2)[C@H](CO)O1)NCc1ccc(Cl)c(Cl)c1	/	/	0	/	/	/	/	/
Cc1ccc(NC(=O)c2sc3ncn(CC(=O)N4CCN(c5ccccn5)CC4)c(=O)c3c2C)cc1F	10	-2	1.4*	-24	-32	-8	0.091	i
CCOC(=O)c1c(NC(=O)C2C3C=CC(CC3)C2C(=O)O)sc(C)c1CC (configuration not stated)	0	12	0	-10	-26	1	/	/
CS(=O)(=O)N1CC2(C1)[C@@H](c1ccccc1)[C@@H](CO)N2Cc1ccc(F)cc1	/	/	1.9*	/	/	/	0.087[42 µM]	i
CO[C@@H]1CN(C)C(=O)c2cc(NC(=O)C3CCCC3)ccc2OC[C@@H](C)N(S(=O)(=O)c2ccc(Cl)cc2)C[C@H]1C	/	/	0	/	/	/	/	/
COc1ccc(NC(=O)N(C)C[C@@H]2Oc3ccc(NS(=O)(=O)c4cccs4)cc3CC(=O)N([C@H](C)CO)C[C@H]2C)cc1	/	/	28*	/	/	/	-0.011	i
C#CCOCCOCCOCCNc1nc(N2CCN(C(=O)[C@H](CCC(=O)O)n3cc(C(N)Cc4ccc(O)cc4)nn3)CC2)nc(N2CCN(C(=O)[C@H](CCC(=O)O)n3cc(C(N)Cc4ccc(O)cc4)nn3)CC2)n1 (some centres not stated)	-1	6	0	7	-41	2	/	/
O=C(c1ccc2c(c1)OCO2)N1CC(=O)N2[C@H](C1)[C@H](c1ccc(C#CCC3CCCC3)cc1)[C@@H]2CO	/	/	2.3*	/	/	/	0.049	i
Cc1noc(C)c1NC(=O)Nc1ccc2c(c1)C(=O)N([C@H](C)CO)C[C@H](C)[C@H](CN(C)CC1CCCCC1)OCCCC[C@H](C)O2	/	/	0	/	/	/	/	/
COC(=O)C[C@@H]1CC[C@@H]2[C@@H](COc3ccc(NC(=O)c4ccc(F)c(F)c4)cc3C(=O)N2C)O1	/	/	2.3*	/	/	/	0.072	i
O=C(Nc1ccc(F)cc1)N[C@@H]1CC[C@H](CCn2cc(-c3ccc(F)cc3)nn2)O[C@H]1CO	/	/	2.4*	/	/	/	-0.2[42 µM]	i
Nc1nccc(-c2ccc(-n3cccc3)cc2)n1	-1	7	2.3*	-4	0	-6	0.004	i
CCC(C)N(C(=O)COc1ccc(-c2nnco2)cc1)C1CCS(=O)(=O)C1 (configuration not stated)	2	8	36*	/	/	-14	-0.045	i
Cc1noc(NS(=O)(=O)c2ccc(NC(=O)c3cccc(S(=O)(=O)N(C)c4ccccc4)c3)cc2)c1C	0	/	1.6*	/	/	/	-0.17	i
CCOC(=O)C1CCC(CNCc2ccccc2C)CC1 (configuration not stated)	0	4	1.6*	1	7	2	0.054	i
O=C(O)c1ccccc1NS(=O)(=O)c1ccc2ccccc2c1	-9	-5	1.6*	0	-12	-7	-0.049	i
C[C@H]1CN([C@@H](C)CO)S(=O)(=O)c2ccc(C#Cc3ccncc3)cc2O[C@H]1CN(C)C(=O)Nc1ccc2c(c1)OCO2	/	/	1.4*	/	/	/	-0.24	i
O=C(C[C@H]1CC[C@H]2[C@@H](COC[C@H](O)CN2Cc2nccs2)O1)NCc1ccccc1F	/	/	1.6*	/	/	/	0.099[42 µM]	i
